Format in all cases: functional, cell-based
The nature of experiment [1]: Cytotoxicity against human QGY7701 cells after 24 hrs by MTT assay. Particulars: QGY7701, 24 h. A digest of the protocol: (§1)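 Cell lines from the Navy Medical College, seeded at 8000 cells/well in 96-well plates. Compounds dissolved in DMSO (stock 10 g/L) and freshly diluted in medium. Dilutions were added in duplicate 24 h after seeding, with incubation continued at 37 °C. Viability read by MTT. IC50 taken as the concentration giving 50% growth inhibition, determined following NCCLS recommendations.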

A further experiment has as its system A549. In words: Cytotoxicity against human A549 cells after 24 hrs by MTT assay. An outline of the steps:
as §1
A general note: Tetrazolium assays rely on reduction of a dye to a coloured formazan, in cell work by metabolically active cells.

In another experiment the test system is SW480. The experiment can be described thus: Cytotoxicity against human SW480 cells after 24 hrs by MTT assay. Particulars: SW480, 24 h. A digest of the protocol: as §1
The next experiment has as its system HeLa. The experiment can be described thus: Cytotoxicity against human HeLa cells after 24 hrs by MTT assay. Particulars: Homo sapiens, HeLa, 24 h; read-out: IC50. A digest of the protocol: as §1
Setting [2] is: Homo sapiens, A549, 24 h, read-out: IC50.

For orientation: IC50 means the concentration at which inhibition is half-maximal.

For the compound `C=CC1=C(C(=O)N2CCN(c3cccc(OC)c3)CC2)C(c2ccc(OC)cc2)OC1` (centres undefined), the 50% inhibitory concentration (IC50) in experiment [1] amounted to 17.9 µM; in the experiment with A549 (setting [2]), 20.7 µM; with SW480, 25 µM; in the experiment on HeLa, 15.3 µM.

As to `C=CC1=C(C(=O)Nc2ccccc2)C(c2ccc(OC)c(OC)c2)OC1` (centres undefined), the IC50 was > 100 µM in experiment [1], > 100 µM in the experiment with A549 (setting [2]), 45.1 µM in the experiment on SW480 and 5.03 µM with HeLa.

In the case of `C=CC1=C(C(=O)NCc2ccccc2)C(c2ccc(OC)c(OC)c2)OC1` (centres undefined), the half-inhibitory concentration (IC50) (in experiment [1]; in the experiment with A549 (setting [2]); with SW480; in the experiment on HeLa) was > 100 µM each time.

`C=CC1=C(C(=O)NC2CCCCC2)C(c2ccc(OC)cc2)OC1` (centres undefined): the 50% inhibitory concentration (IC50) in experiment [1] was > 100 µM; in the experiment with A549 (setting [2]) it was > 100 µM; in the experiment with SW480 it was > 100 µM; in the experiment with HeLa, 24.8 µM.

Take `C=CC1=C(C(=O)NCc2ccc(C)cc2)C(c2ccc(OC)cc2)OC1` (centres undefined): the IC50 in experiment [1] was 43.1 µM; with A549 (setting [2]) it was > 100 µM; in the experiment with SW480, 31.7 µM; in the experiment with HeLa, 15.8 µM.

Regarding `C=CC1=C(C(=O)NCC(C)C)C(c2ccc(F)cc2)OC1` (centres undefined), the IC50 (in experiment [1]; in the experiment on A549 (setting [2]); in the experiment with SW480; in the experiment on HeLa) was > 100 µM in each case.

Regarding `C=CC1=C(C(=O)NCCc2ccc(F)cc2)C(c2ccc(OC)cc2)OC1` (centres undefined), the IC50 (in experiment [1]; with A549 (setting [2]); in the experiment with SW480; in the experiment with HeLa) was > 100 µM in each case.

Consider `C=CC1=C(C(=O)NCc2ccccc2)C(c2ccc(Cl)c(Cl)c2)OC1` (centres undefined), for which the IC50 (in experiment [1]; in the experiment on A549 (setting [2]); in the experiment with SW480; in the experiment on HeLa) was > 100 µM in each case.

As for `C=CC1=C(C(=O)NCc2ccc(Cl)cc2)C(c2ccc(F)cc2)OC1` (centres undefined), the IC50 in experiment [1] was 36.9 µM; in the experiment on A549 (setting [2]) it was > 100 µM; in the experiment on SW480, > 100 µM; with HeLa, > 100 µM.

Consider `C=CC1=C(C(=O)NCC(C)C)C(c2ccc(OC)cc2)OC1` (centres undefined), for which the IC50 (in experiment [1]; in the experiment on A549 (setting [2]); in the experiment with SW480; with HeLa) was > 100 µM in each case.

In the case of `C=CC1=C(C(=O)NCc2ccccc2)C(c2ccc(F)cc2)OC1` (centres undefined), the IC50 in experiment [1] was 67.6 µM; in the experiment on A549 (setting [2]) it was > 100 µM; in the experiment on SW480, > 100 µM; in the experiment on HeLa, > 100 µM.

`C=CC1=C(C(=O)Nc2ccc(OCC)cc2)C(c2ccc(OC)cc2)OC1` (centres undefined): the half-maximal inhibitory concentration (IC50) in experiment [1] was > 100 µM; in the experiment with A549 (setting [2]) it was 17.6 µM; in the experiment with SW480 it was > 100 µM; with HeLa it was > 100 µM.

As to `C=CC1=C(C(=O)Nc2ccccc2)C(c2ccc(Cl)c(Cl)c2)OC1` (centres undefined), the half-maximal inhibitory concentration (IC50) (in experiment [1]; in the experiment on A549 (setting [2]); in the experiment with SW480; in the experiment with HeLa) was > 100 µM each time.

For `C=CC1=C(C(=O)N2CCN(c3ccccc3Cl)CC2)C(c2ccc(OC)cc2)OC1` (centres undefined), the IC50 in experiment [1] is > 100 µM; in the experiment on A549 (setting [2]) it was 35.3 µM; with SW480 it was 13.1 µM; with HeLa it was > 100 µM.

Consider `C=CC1=C(C(=O)NCCCCC)C(c2ccc(Cl)c(Cl)c2)OC1` (centres undefined), for which the IC50 in experiment [1] was > 100 µM; in the experiment with A549 (setting [2]) it was > 100 µM; in the experiment on SW480, 27.5 µM; in the experiment on HeLa, > 100 µM.

In the case of `C=CC1=C(C(=O)Nc2ccccc2)C(c2ccc(OC)cc2)OC1` (centres undefined), the IC50 (in experiment [1]; with A549 (setting [2]); with SW480; in the experiment on HeLa) was > 100 µM each time.

With `C=CC1=C(C(=O)NCCc2cccc(F)c2)C(c2ccc(F)cc2)OC1` (centres undefined), the IC50 is 59.8 µM in experiment [1], > 100 µM in the experiment with A549 (setting [2]), > 100 µM in the experiment on SW480 and > 100 µM in the experiment with HeLa.

As to `C=CC1=C(C(=O)NCCC)C(c2ccc(OC)cc2)OC1` (centres undefined), the IC50 in experiment [1] is > 100 µM; with A549 (setting [2]) it was > 100 µM; in the experiment on SW480, > 100 µM; with HeLa, 14 µM.

For `C=CC1=C(C(=O)O)C(c2ccc(OC)cc2)OC1` (centres undefined), the half-maximal inhibitory concentration (IC50) was > 100 µM in experiment [1], > 100 µM with A549 (setting [2]), > 100 µM in the experiment with SW480 and 44.3 µM in the experiment on HeLa.

On to `C=CC1=C(C(=O)NCCc2ccccc2F)C(c2ccc(F)cc2)OC1` (centres undefined), for which the half-maximal inhibitory concentration (IC50) is 35.1 µM in experiment [1], > 100 µM in the experiment with A549 (setting [2]), > 100 µM with SW480 and > 100 µM in the experiment on HeLa.

Consider `C=CC1=C(C(=O)NC(C)(C)C)C(c2ccc(F)cc2)OC1` (centres undefined), for which the IC50 (in experiment [1]; in the experiment on A549 (setting [2]); in the experiment with SW480; in the experiment with HeLa) was > 100 µM each time.

Consider `C=CC1=C(C(=O)NC2CCCCC2)C(c2ccc(OC)c(OC)c2)OC1` (centres undefined), for which the IC50 was 7.49 µM in experiment [1], > 100 µM with A549 (setting [2]), 19.1 µM with SW480 and 5.54 µM in the experiment with HeLa.

On to `C=CC1=C(C(=O)N2CCN(c3ccccc3OC)CC2)C(c2ccc(OC)cc2)OC1` (centres undefined), for which the IC50 was 23.6 µM in experiment [1], 23 µM in the experiment on A549 (setting [2]), > 100 µM in the experiment with SW480 and > 100 µM in the experiment with HeLa.

`C=CC1=C(C(=O)NCc2ccc(OC)c(OC)c2)C(c2ccc(F)cc2)OC1` (centres undefined): the IC50 in experiment [1] was 87.3 µM; in the experiment on A549 (setting [2]), > 100 µM; with SW480, > 100 µM; with HeLa it was > 100 µM.

Consider `C=CC1=C(C(=O)NC2CCCCC2)C(c2ccc(F)cc2)OC1` (centres undefined), for which the IC50 in experiment [1] is 40.5 µM; in the experiment on A549 (setting [2]), > 100 µM; in the experiment on SW480, > 100 µM; in the experiment with HeLa, > 100 µM.

Consider `C=CC1=C(C(=O)Nc2ccc(OCC)cc2)C(c2ccc(F)cc2)OC1` (centres undefined), for which the IC50 is 61.6 µM in experiment [1], “Not Active” in the experiment with A549 (a549), > 100 µM in the experiment on SW480 and > 100 µM with HeLa.

In the case of `C=CC1=C(C(=O)O)C(c2ccc(OC)c(OC)c2)OC1` (centres undefined), the 50% inhibitory concentration (IC50) was > 100 µM in experiment [1], > 100 µM in the experiment on A549 (setting [2]), > 100 µM in the experiment on SW480 and 18 µM in the experiment with HeLa.

Consider `C=CC1=C(C(=O)NCc2ccc(Cl)cc2)C(c2ccc(OC)cc2)OC1` (centres undefined), for which the IC50 (in experiment [1]; in the experiment with A549 (setting [2]); in the experiment with SW480; with HeLa) was > 100 µM each time.

`C=CC1=C(C(=O)NCc2ccc(C)cc2)C(c2ccc(OC)c(OC)c2)OC1` (centres undefined): the IC50 is 69.1 µM in experiment [1], > 100 µM with A549 (setting [2]), > 100 µM in the experiment on SW480 and > 100 µM in the experiment on HeLa.

For the compound `C=CC1=C(C(=O)NCc2ccccc2)C(c2ccc(OC)cc2)OC1` (centres undefined), the IC50 was > 100 µM in experiment [1], > 100 µM in the experiment with A549 (setting [2]), 39.5 µM in the experiment with SW480 and > 100 µM with HeLa.

Consider `C=CC1=C(C(=O)NCc2ccccc2F)C(c2ccc(F)cc2)OC1` (centres undefined), for which the IC50 in experiment [1] is 51.4 µM; in the experiment on A549 (setting [2]), > 100 µM; in the experiment with SW480 it was > 100 µM; with HeLa it was > 100 µM.

The values are drawn from ChEMBL document CHEMBL1932981, “Synthesis of novel 2, 5-dihydrofuran derivatives and evaluation of their anticancer activity” (Eur J Med Chem, 2012).
